Screens: PubChem BioAssay, Sanford-Burnham Center for Chemical Genomics
hIAP inh = blocks human intestinal alkaline phosphatase; P09923; purified IAP, CDP-Star luminescence, 30 min; 330,000 compounds, 0.12% hits; inhibition, % at 10 µM;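 active means inhibition reaching a set limit with compound at 10 µM in the primary screen, cut at about 35% in these data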
Target sequence (P09923 whole entry, looked up): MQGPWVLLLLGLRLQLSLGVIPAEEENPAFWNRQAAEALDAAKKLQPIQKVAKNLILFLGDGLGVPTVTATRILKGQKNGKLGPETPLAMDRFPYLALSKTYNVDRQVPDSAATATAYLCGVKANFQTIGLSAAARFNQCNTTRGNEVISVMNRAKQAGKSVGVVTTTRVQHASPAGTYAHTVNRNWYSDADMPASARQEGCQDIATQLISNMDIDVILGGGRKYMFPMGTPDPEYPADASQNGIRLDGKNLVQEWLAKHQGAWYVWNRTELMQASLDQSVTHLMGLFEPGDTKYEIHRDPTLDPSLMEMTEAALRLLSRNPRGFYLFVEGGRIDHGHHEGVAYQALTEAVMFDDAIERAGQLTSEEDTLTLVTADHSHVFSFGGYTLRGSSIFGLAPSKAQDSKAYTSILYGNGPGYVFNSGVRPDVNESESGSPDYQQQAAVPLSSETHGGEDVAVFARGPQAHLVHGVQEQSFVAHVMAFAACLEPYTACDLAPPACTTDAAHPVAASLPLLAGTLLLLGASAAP
bIAP inh = blocks bovine intestinal alkaline phosphatase activity; 190,000 tested, under 10 active; purified bovine IAP, CDP-star luminescence, 30 min; inhibition, % at 20 µM;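 active means over 50% inhibition of intestinal alkaline phosphatase at 20 µM in the single-dose screen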
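test system = bovine IAP enzyme | medium = DEA buffer 100 mM, pH 9.8, with MgCl2 1.0 mM, ZnCl2 0.02 mM | detection = luminescence | dosing = single compound dose of 20 µM, 2% DMSO final | incubation = 30 min reaction at room temperature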
bIAP activator = increases bovine intestinal alkaline phosphatase activity | activation factor at 20 µM | 200,000 compounds, 0.17% hits | purified bovine IAP, CDP-star luminescence, 30 min; stronger effect = higher value; fold of DMSO-control signal, blank-subtracted;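 active means activation factor of 2 or more at 20 µM, a signal rise over negative controls twice the positive control's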
hIAP activ = increases human intestinal alkaline phosphatase activity; P09923; 330,000 compounds, 0.16% hits; activation factor at 10 µM; purified human IAP, CDP-Star luminescence, 30 min; stronger effect = higher value; 1 = vehicle-only enzyme, 0 = enzyme-free background;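 active means activation factor of the enzyme at least 2-fold when tested at 20 µM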
mIAP block = blocks mouse intestinal alkaline phosphatase; purified mouse IAP, CDP-Star luminescence, 30 min; inhibition, % at 10 µM; AID 2806; 330,000 compounds, 0.2% hits;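 active means inhibition of at least 40% at 10 µM in the primary screen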
mIAP act = mouse IAP activation; muIAP, CDP-Star luminescence, 30 min; stronger effect = higher value; 1 = vehicle-only enzyme signal, 0 = enzyme-free wells; activation factor at 10 µM; 330,000 compounds, 0.24% hits;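 active means activation factor of at least 2 at 20 µM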
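System: mouse IAP enzyme. Reagent: CDP-Star chemiluminescent phosphatase substrate. Benchmarks: DMSO wells, no-enzyme wells. Times: 30 min enzyme-substrate-compound incubation at room temperature. Detection: luminescence from enzymatic CDP-Star hydrolysis. Doses: test compounds delivered from DMSO solution.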
mIAP inh conf = mouse IAP inhibition confirmation. shares compounds with mIAP block. purified mouse IAP, CDP-Star luminescence, 30 min. inhibition, % at 10 µM. 11,000 compounds, 4.7% hits. AID 434971;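 active means inhibition of at least 40% at 10 µM in either of the two replicates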
Of the large screens only hits and unclear results are named; the others gave an inactive call (follow-up assays come after a bar, where shown). Hits are enriched below; roughly 0.72% of the tested compounds scored in any of these assays.

O=S(=O)(c1ccccc1)N1CCN(C(c2ccccc2)c2ccc(OC(F)(F)F)cc2)CC1 (stereo unspecified)	none (no result: bIAP inh, bIAP activator)
Cc1ccc(CSCC(=O)N(CCC(C)C)c2c(N)n(Cc3ccccc3)c(=O)[nH]c2=O)cc1	none (no result: bIAP inh, bIAP activator)
O=C1CSC(=S)N1/N=C/c1ccc(O)c(O)c1O	mIAP block 92 (no result: bIAP inh, bIAP activator) | mIAP inh conf 88
Cc1nn(C2CCS(=O)(=O)C2)c2nc(C3CC3)cc(C(=O)Nc3ccc(C(N)=O)cc3)c12 (stereo unspecified)	none (no result: bIAP inh, bIAP activator)
CC1CCCN(C(=O)CSc2nnc3ccccn23)C1 (stereo unspecified)	none (no result: bIAP inh, bIAP activator)
CN(C)c1ccc(-c2nc3ccccc3n2C)cc1	none
N#Cc1ccccc1CN1C(=O)NC2(CCCCCC2)C1=O	none (no result: bIAP inh, bIAP activator)
CCCCNC(=S)Nc1ccc(Cl)cc1	none
COc1ccc(NC(=O)Nc2cccc(OC)c2)cc1	none (no result: bIAP inh, bIAP activator)
CC(NC(=O)C1CC1)C(c1cccs1)N1CCN(c2ccccc2)CC1 (stereo unspecified)	none
O=C(CCc1nc2ccccc2c(=O)[nH]1)N1CCCc2ccccc21	none (no result: bIAP inh, bIAP activator)
CCOc1ccc(NC(=O)COC(=O)CCN2C(=O)C3CC=CCC3C2=O)cc1OCC (stereo unspecified)	none (no result: bIAP inh, bIAP activator)
CC(=O)N1CCOc2ccc(S(=O)(=O)N3CCC(C(=O)Nc4ccc(C)cc4)CC3)cc21	none (no result: bIAP inh, bIAP activator)
CCn1cc(CN2CCC(C(=O)Nc3cccc(-c4cccc(F)c4)c3)CC2)cn1	mIAP act 2 (no result: bIAP inh, bIAP activator) | mIAP inh conf inactive
Cc1cccc(NC(=O)CNC(=O)CN2C(=O)NC3(CCCCC3C)C2=O)c1C (stereo unspecified)	none (no result: bIAP inh, bIAP activator)
CN(C)C1=NC(=O)/C(=C/c2ccc(-c3ccc(S(N)(=O)=O)cc3)o2)S1	mIAP block 50 (no result: bIAP inh, bIAP activator) | mIAP inh conf 50
Cc1ccc(Cl)cc1NC(=O)Nc1cccs1	none
Cc1ccc(NC(=O)CSc2nnc(-c3ccco3)c(-c3ccco3)n2)cc1	mIAP block 64 | mIAP inh conf 60
Cc1cc(NC(=O)Nc2ccc(Cl)c(Cl)c2)n(-c2ccccc2)n1	mIAP act 4.3 (no result: bIAP inh, bIAP activator) | mIAP inh conf inactive
COc1ccc(N=Nc2ccc(O)c3ncccc23)cc1	none (no result: bIAP inh, bIAP activator)
CC(C)(C)c1ccc(/C=N/N2C(=O)CSC2=S)cc1	none (no result: bIAP inh, bIAP activator)
NS(=O)(=O)c1ccc(-c2ccc(/C=C3\SC(=S)N(C4CCS(=O)(=O)C4)C3=O)o2)cc1 (stereo unspecified)	mIAP block 80 (no result: bIAP inh, bIAP activator) | mIAP inh conf 87
Oc1cccc(O)c1O	mIAP block 52.1 (no result: bIAP inh, bIAP activator) | mIAP inh conf 57.9
Cc1cc(-c2csc(NC(=O)c3ccc(=O)[nH]c3)n2)c(C)n1Cc1ccccc1	none
CCc1cc(Cn2nc(-c3ccccc3)cc2C(=O)NCc2cccc(C(F)(F)F)c2)on1	mIAP act 3.4 (no result: bIAP inh, bIAP activator) | mIAP inh conf inactive
CCOC(=O)C1=C(N)n2c(s/c(=C/c3ccco3)c2=O)=C(C(=O)OC)C1c1ccco1 (stereo unspecified)	none (no result: hIAP inh, hIAP activ, mIAP block, mIAP act)
S=C(NCCC(c1ccccc1)c1ccccc1)Nc1ccc(Cl)cc1	mIAP act 5.9 | mIAP inh conf inactive
CC(C)NC(=O)CSc1ncccc1-c1nc2ccccc2[nH]1	none (no result: bIAP inh, bIAP activator)
Cc1ccc(C(C)NC(=S)NCc2ccc(F)cc2)cc1C (stereo unspecified)	none (no result: bIAP inh, bIAP activator)
O=C1/C(=C/c2cccc([N+](=O)[O-])c2)Oc2cc(O)ccc21	none (no result: bIAP inh, bIAP activator)
CCc1ccc(NC(=S)NC2CC3CCCC(C2)N3Cc2ccccc2)cc1 (stereo unspecified)	bIAP activator 4.6, mIAP act 5 | mIAP inh conf inactive
COc1ccc(NC(=O)CCNS(=O)(=O)c2ccc3[nH]c(=O)oc3c2)cc1Cl	mIAP block 44.5 (no result: bIAP inh, bIAP activator) | mIAP inh conf 64.7
Cc1cc(C)cc(C(=O)N(NC(=O)Nc2ccc(Cl)cc2)C(C)(C)C)c1	mIAP act 4.3 | mIAP inh conf inactive
N#Cc1cccc(NC(=O)CCNS(=O)(=O)c2ccc3[nH]c(=O)oc3c2)c1	mIAP block 74.9 (no result: bIAP inh, bIAP activator) | mIAP inh conf 74.6
O=C1NC(Cc2ccc(O)cc2)c2nc3ccccc3c(=O)n2-c2cc(Cl)ccc21 (stereo unspecified)	none (no result: bIAP inh, bIAP activator)
CSc1cccc(NC(=O)C2CCN(S(=O)(=O)c3ccc(F)cc3)CC2)c1	mIAP act 3 | mIAP inh conf inactive
O=C(NC1CCCC1)c1sc(=S)n2c1[nH]c(=O)c1ccccc12	none
CC(C)OCCCNC(=O)c1ccccc1NC(=O)C1=CSCCO1	none (no result: bIAP inh, bIAP activator)
COc1cc(/C=C2/SC(=Nc3ccc(O)cc3)NC2=O)cc(OC)c1O	none
N=C1S/C(=C\c2ccco2)C(=O)N1c1ccc2c(c1)OCO2	mIAP block 52 | mIAP inh conf 78
Cc1cccc(-n2ncc3c(NCc4ccco4)ncnc32)c1	none
CCOC(=O)c1ccc(Nc2ncnc3nc[nH]c23)cc1	none
O=c1c2c3c(sc2[nH]c(=S)n1Cc1ccco1)CCC3	mIAP block 59 (no result: bIAP inh, bIAP activator) | mIAP inh conf 64
Cc1ccc(CN2CCC(c3nc4ccc(Cl)cc4[nH]3)CC2)cc1	none
Cc1ccc(NC(=O)NCC2CCN(Cc3cc(C)ccc3Cl)CC2)c(C)c1	mIAP act 4.9 | mIAP inh conf inactive
COc1cc(/C=C2\SC(=S)N(NC(=O)c3cccc(O)c3)C2=O)ccc1O	none (no result: bIAP inh, bIAP activator)
CCc1ccc(NC(=O)Nc2ccc3c(c2)N(C)C(=O)CS3)cc1	mIAP act 2.9 | mIAP inh conf inactive
S=C(NCc1ccccc1)Nc1ccc(Cl)cc1	none
Cc1cnc(NC(=O)c2cccc(S(=O)(=O)N3CCOCC3)c2)s1	none (no result: bIAP inh, bIAP activator)
O=C(N/N=C/c1ccc(OC(=O)c2ccccc2Cl)cc1)c1cc(O)cc(O)c1	mIAP block 47 (no result: bIAP inh, bIAP activator) | mIAP inh conf 61
Cc1nc(NC(=O)c2ccccc2)sc1-c1csc(NCc2ccco2)n1	mIAP block 44 | mIAP inh conf 56
O=C(CSc1ncn[nH]1)CSc1ncn[nH]1	mIAP block 46 | mIAP inh conf 48
C#CCOCCOCCOCCNc1nc(N2CCN(C(=O)CCCCCCCCCCNC(=O)Cn3cc(C[C@@H](C)O)nn3)CC2)nc(N2CCN(C(=O)CCCCCCCCCCNC(=O)[C@H](CCCN=C(N)N)n3cc(C[C@@H](C)CC)nn3)CC2)n1	mIAP act 4.9 (no result: bIAP inh, bIAP activator) | mIAP inh conf inactive
CC(N=Cc1cc([N+](=O)[O-])ccc1O)c1ccccc1 (stereo unspecified)	none
O=C(CSc1n[nH]c(-c2ccccc2)n1)c1ccc(O)c(O)c1	mIAP block 65 (no result: bIAP inh) | mIAP inh conf 69
